According to ChEMBL document CHEMBL1141778, “Iminosugar-producing Thai medicinal plants” (J Nat Prod, 2005):
Values belong to the compound of their own block, whether it stands above or below them. Calls of active or inactive are those of the source. No cut-off for these calls is given here.

Legend:
[1] = Inhibition of alpha-L-fucosidase
Outline: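 Bovine epididymis alpha-L-fucosidase at pH 5.5 with the matching p-nitrophenyl glycoside as substrate. The reaction was stopped with 400 mM Na2CO3, and released p-nitrophenol was read at 400 nm.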

[2] = (§1) Inhibition of almond beta-glucosidase; set-up: species or system Prunus dulcis
Outline: (§2)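 The substrate was the matching p-nitrophenyl glycoside. Reactions were terminated with 400 mM Na2CO3, and liberated p-nitrophenol was measured spectrophotometrically at 400 nm.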

[3] = biological target: T1, Sucrase-isomaltase, intestinal (Rattus norvegicus, UniProt P23739); assay: Inhibition of rat intestinal sucrase
Outline: (§3)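 Enzyme source was brush border membranes prepared from rat small intestine, assayed at pH 5.8 with sucrose (sucrase) or isomaltose (isomaltase) as substrate. Released D-glucose was quantified colorimetrically with a glucose test kit.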

[4] = biological target: T1, Sucrase-isomaltase, intestinal; assay: Inhibition of rat intestinal isomaltase; outline: as §3
[5] = Inhibition of bovine liver beta-galactosidase; set-up: species or system Bos taurus
Outline: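 Bovine liver beta-galactosidase at pH 6.8 with the matching p-nitrophenyl glycoside substrate. Stopped by adding 400 mM Na2CO3; released p-nitrophenol was measured at 400 nm.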

[6] = system: Prunus dulcis; assay: as §1; outline: as §2

T1 sequence (P23739 1-1013 limits assumed): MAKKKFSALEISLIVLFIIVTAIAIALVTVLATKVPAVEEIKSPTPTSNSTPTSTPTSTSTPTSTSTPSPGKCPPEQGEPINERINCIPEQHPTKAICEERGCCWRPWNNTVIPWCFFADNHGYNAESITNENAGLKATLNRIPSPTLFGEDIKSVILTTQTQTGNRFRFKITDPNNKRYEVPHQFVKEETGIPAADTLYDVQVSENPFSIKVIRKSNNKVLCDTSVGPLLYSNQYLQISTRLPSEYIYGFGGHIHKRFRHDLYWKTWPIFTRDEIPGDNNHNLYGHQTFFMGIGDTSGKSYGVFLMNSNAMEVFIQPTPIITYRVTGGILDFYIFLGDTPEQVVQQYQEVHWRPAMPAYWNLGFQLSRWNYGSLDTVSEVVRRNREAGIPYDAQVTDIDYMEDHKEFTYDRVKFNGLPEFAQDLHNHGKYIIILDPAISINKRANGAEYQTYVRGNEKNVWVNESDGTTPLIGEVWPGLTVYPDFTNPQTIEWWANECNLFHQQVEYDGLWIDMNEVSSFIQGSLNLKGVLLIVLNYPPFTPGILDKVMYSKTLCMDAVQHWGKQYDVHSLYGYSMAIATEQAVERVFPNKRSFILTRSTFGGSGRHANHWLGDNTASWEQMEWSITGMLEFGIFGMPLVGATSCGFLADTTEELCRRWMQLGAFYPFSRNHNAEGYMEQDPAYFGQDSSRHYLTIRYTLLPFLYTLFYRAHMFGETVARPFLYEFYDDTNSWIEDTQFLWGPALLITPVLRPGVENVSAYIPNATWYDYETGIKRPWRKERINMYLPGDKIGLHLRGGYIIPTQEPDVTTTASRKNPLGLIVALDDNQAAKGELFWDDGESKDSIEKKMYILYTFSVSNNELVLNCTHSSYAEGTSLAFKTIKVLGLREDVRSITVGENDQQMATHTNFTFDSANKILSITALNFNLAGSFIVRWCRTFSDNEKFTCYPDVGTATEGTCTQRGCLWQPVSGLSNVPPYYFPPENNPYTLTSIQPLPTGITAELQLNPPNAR
T1 sequence (P23739 1014-1841 limits assumed): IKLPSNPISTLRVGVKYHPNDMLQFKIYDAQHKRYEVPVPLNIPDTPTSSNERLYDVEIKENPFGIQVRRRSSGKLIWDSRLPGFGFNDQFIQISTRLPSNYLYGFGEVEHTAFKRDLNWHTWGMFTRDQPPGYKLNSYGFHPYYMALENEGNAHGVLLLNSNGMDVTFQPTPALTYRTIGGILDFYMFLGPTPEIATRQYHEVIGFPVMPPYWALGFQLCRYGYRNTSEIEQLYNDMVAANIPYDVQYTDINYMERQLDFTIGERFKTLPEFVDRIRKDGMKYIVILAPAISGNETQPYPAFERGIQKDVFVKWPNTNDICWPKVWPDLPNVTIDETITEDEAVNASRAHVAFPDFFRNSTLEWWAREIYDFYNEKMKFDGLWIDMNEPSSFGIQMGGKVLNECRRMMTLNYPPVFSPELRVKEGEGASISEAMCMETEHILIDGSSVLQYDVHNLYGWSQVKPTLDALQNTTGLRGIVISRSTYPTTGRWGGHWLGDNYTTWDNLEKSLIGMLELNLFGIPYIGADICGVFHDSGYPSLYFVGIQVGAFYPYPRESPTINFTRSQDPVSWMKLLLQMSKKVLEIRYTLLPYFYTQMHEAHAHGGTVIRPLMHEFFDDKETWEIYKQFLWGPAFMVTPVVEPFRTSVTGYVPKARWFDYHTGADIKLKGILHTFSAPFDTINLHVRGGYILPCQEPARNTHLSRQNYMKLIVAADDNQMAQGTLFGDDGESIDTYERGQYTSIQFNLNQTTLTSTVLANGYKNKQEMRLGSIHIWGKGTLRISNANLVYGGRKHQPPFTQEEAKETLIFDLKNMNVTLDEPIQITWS

SMILES: OC[C@@H]1N[C@H](CO)[C@@H](O)[C@@H]1O
- IC50 [2]: 320 µM
- IC50 [3]: 1000 µM
- IC50 [4]: 1000 µM

SMILES: C[C@@H]1O[C@@H](O[C@@H]2CN[C@H](CO)[C@@H](O)[C@@H]2O)[C@H](O)[C@H](O)[C@H]1O
- Ki [1]: 0.06 µM

SMILES: OC[C@H]1O[C@H](OC[C@H]2NC[C@@H](O)[C@@H](O)[C@@H]2O)[C@H](O)[C@@H](O)[C@@H]1O
- Ki [1]: 19 µM

SMILES: OC[C@H]1N[C@H](CO)[C@@H](O[C@@H]2O[C@H](CO)[C@@H](O)[C@H](O)[C@H]2O)[C@@H]1O
- Activity [6]: inactive
- IC50 [5]: 270 µM

SMILES: OC[C@H]1NC[C@@H](O)[C@@H](O[C@@H]2O[C@H](CO)[C@@H](O)[C@H](O)[C@H]2O)[C@@H]1O
- Activity [1]: inactive

The remaining lines, values ahead:

- Activity [1]: inactive
SMILES: OC[C@H]1NC[C@@H](O)[C@@H](O)[C@@H]1O[C@@H]1O[C@H](CO)[C@@H](O)[C@H](O)[C@H]1O

- Activity [1]: inactive
SMILES: OC[C@H]1NC[C@@H](O[C@@H]2O[C@H](CO)[C@@H](O)[C@H](O)[C@H]2O)[C@@H](O)[C@@H]1O

- IC50 [2]: 7.8 µM
- IC50 [5]: 3.3 µM
SMILES: OC[C@H]1N[C@H](CO)[C@@H](O)[C@H]1O

- Activity [1]: inactive
SMILES: OC[C@H]1NC[C@@H](O[C@H]2O[C@H](CO)[C@H](O)[C@H](O)[C@H]2O)[C@@H](O)[C@@H]1O
